Laboratory results from ChEMBL document CHEMBL1166000, “Maximizing chemical diversity of fungal metabolites: biogenetically related Heptaketides of the endolichenic fungus Corynespora sp. (1)” (J Nat Prod, 2010).
Calls of active or inactive are those of the source. No cut-off for these calls is given here.

Legend:
PC-3M [1] = test: Inhibition of human PC3M cell migration at 5 uM by wound-healing assay; assay type: functional, cell-based
PC-3M [2] = test: Inhibition of cell proliferation in human PC3M cells at 5 uM after 40 hrs by MTT assay; assay type: functional, cell-based
Method in brief: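 Antiproliferative (cytotoxicity) screen by the MTT method, with each compound tested at a single concentration of 5 µM.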

SMILES	inhibition (PC-3M [1])	inhibition (PC-3M [2])
COc1cc2c(c(OC)c1O)C(=O)C1=C(C[C@](C)(O)OC1)C2=O	inactive	inactive
COc1cc(OC)c2c(c1)C(=O)c1cc(C)ncc1C2=O	inactive	inactive
COc1cc(OC)c2c(c1)[C@H](O)C1C[C@](C)(O)OCC1C2=O (stereo partly drawn)	inactive	inactive
COc1cc(OC)c2c(c1)C(=O)C1=C(C2=O)C(OC)OC(C)=C1 (stereo not drawn)	inactive	inactive
COc1cc(OC)c2c(c1O)C(=O)c1cc(C)ncc1C2=O	inactive	inactive
COc1cc(O)c2c(c1)[C@H](O)C1C[C@](C)(O)OCC1C2=O (stereo partly drawn)	inactive	inactive
COc1cc(OC)c2c(c1)C(=O)C1=C(CO[C@@](C)(O)C1)C2=O	inactive	inactive
COc1cc(O)cc2c1C(=O)C1=C(C[C@](C)(O)OC1)C2=O	inactive	inactive
COc1cc(OC)c2c(c1O)C(=O)C1=C(CO[C@@](C)(O)C1)C2=O	inactive	inactive
